Measured values collected from several papers.
Target: Serine/threonine-protein kinase Chk1 (CHEK1, Homo sapiens, UniProt O14757)
Mode: inhibitor

Structure (SMILES) | effect on | technique | cell line | tested at | inhibition [%]
COc1cc2ncnc(Nc3ccc(Oc4ccccc4)c(C)c3C)c2cc1OC | enzyme activity |  |  | 1 µM | 1
CNCc1ccc(-c2cc(-c3nc(-c4ccc(S(=O)(=O)C(C)C)cc4)cnc3N)on2)cc1 | enzyme activity |  |  | 2 µM | 52
C=CC(=O)Nc1cc(Nc2nccc(Nc3cc(Cl)c(F)cc3C(C)(C)O)n2)c(OC)cc1N1CC[C@@H](N(C)C)C1 | enzyme activity |  |  | 1 µM | 9
CN(C)C1CCN(CC#Cc2nn(C3CCCC3)c3nc(NCc4ccccc4)ncc23)C1 (centres unmarked) | enzyme activity | FRET |  | 1 µM | -5
CCOc1cc(-c2nncn2C)ccc1Nc1ncc2cc(C)nc(NCC(C)(C)C)c2n1 | enzyme activity | FRET |  | 1 µM | < 15
CCN1CCN(Cc2ccc(NC(=O)c3ccc(C)c(/C=C/c4cnc5[nH]ccc5c4OC)c3)cc2C(F)(F)F)CC1 | target engagement in cells | chemoproteomics | A-375 | 50 nM | -118
CCCOc1ccc(/C=C2\SC(=O)NC2=O)cc1 | enzyme activity | mobility shift |  | 5 µM | -20
c1ccc(CNc2nc(N3CCOc4ccccc43)nc3c2CCCC3)cc1 | target engagement in cells | chemoproteomics |  | 20 mM | -3.2
CCN1CCN(Cc2ccc(NC(=O)c3ccc(C)c(Oc4ccnc5[nH]ccc45)c3)cc2C(F)(F)F)CC1 | target engagement in cells | chemoproteomics | A-375 | 50 nM | -156
O=C(CSc1nc2nccnc2c(=O)n1CCc1ccccc1)Nc1nccs1 | enzyme activity |  |  | 10 µM | -11
Cc1ccc(Nc2nccc(N(C)c3ccc4c(C)n(C)nc4c3)n2)cc1S(N)(=O)=O | enzyme activity |  |  | 0.3 µM | 2
CSc1nc(C)c(-c2ccnc(Nc3ccc(N4CCOCC4)cc3)c2)[nH]1 | enzyme activity |  |  | 10 µM | 12.4
CNC(=O)c1cc(Oc2ccc(NC(=O)Nc3ccc(Cl)c(C(F)(F)F)c3)cc2)ccn1 | enzyme activity |  |  | 0.3 µM | -5
COc1cccc2c(NCc3ccccc3)nc(-n3c(N)nc4ccccc43)nc12 | target engagement in cells | chemoproteomics |  | 20 mM | -4.2
